Yeast lifespan up: extends the lifespan of yeast; S. cerevisiae growth with nicotinamide, OD615; deaD strain in restrictive glucose medium; hit rate 0.68% among 130,000; inhibition of the nicotinamide effect, % at 10 µM; AID 775;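 active = inhibition above a set limit, placed 3 SD over the median of all compounds, cut at about 26% in these data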
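Buffer or medium: CSMM-D glucose medium, restrictive; test system: modified budding yeast, DeaD strain; compound: single dose 10 µM compound, 0.25% DMSO; schedule: culture preincubation 4 h, compound exposure 48 h, both 30 °C; detection: optical density (absorbance) at 615 nm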
sdo1 growth: compounds rescuing growth of sdo1-depleted yeast, bone marrow failure model | S. cerevisiae sdo1-depleted JHY4D growth rescue, OD600 30 h; active compounds read high; pdr5 snq2 efflux-pump mutant strain | z-score at 10 µM | hit rate 0.21% among 140,000 | AID 817;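 active = z-score above 3 at both the 24 hr and the 30 hr optical density reads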
Yeast growth inh: chemicals that inhibit yeast BB579 growth in restrictive medium (lifespan-shortening candidates). S. cerevisiae BB579 growth, OD615, 48 h. inhibition, % at 10 µM. AID 804. hit rate 0.51% among 140,000;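 active = inhibition above a set limit, 3 SD over the mean compound inhibition, cut at about 44% in these data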
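Test system: S. cerevisiae DeaD strain BB579 yeast; Medium: restrictive CSMM-D medium; Compound: one dose, 10 µM compound with 0.25% DMSO; Incubation: 4 h cell preincubation, 48 h compound exposure, 30 °C humidified; Signal: OD at 615 nm; Benchmarks: amphotericin B at 10 µg/mL as positive control.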
RAM network inh: blocks the yeast RAM network. S. cerevisiae dse1pr::URA3 reporter, 5-FOA growth OD615, 2 d; analog-sensitive cbk1-as2 kinase mutant strain. inhibition, % at 50 µM. hit rate 1.8% among 190,000;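 active = inhibition above a set limit, 3 SD over mean compound inhibition, cut at about 8.4% in these data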;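 note: inhibition rescues growth on 5-FOA so higher OD means more RAM inhibition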
sdo1 rescue conf: confirmation of growth rescue in SDO1-depleted yeast, bone marrow failure | S. cerevisiae JHY4D (SDO1-depleted) growth rescue, OD600, 30 h; active compounds read high; efflux-deficient strain, SNQ2 and PDR5 mutated | shares compounds with sdo1 growth | hit rate 44% among 440 | OD recovery (no concentration beside the values);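 active = yeast growth recovered at 30 hours, either rising with dose fitted slope above 0.001 or with average optical density gain above 0.07, some results past the limit were not filed as active; inactive = growth falling with dose or no effect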
RAM efflux-def: RAM network inhibition, efflux-deficient strain. shares compounds with RAM network inh. S. cerevisiae efflux-deficient reporter strain, 5-FOA growth OD615, 2 days. max inhibition, %. 1,200 tested, under 10 active. AID 1305; call rule not given here
Numbers stand for hits; – = inactive; · = not tested or not shown. In the library only some 2.7% were active in any assay of this set; here they are far more common.

SMILES	Yeast lifespan up	sdo1 growth	Yeast growth inh	RAM network inh	RAM efflux-def	others
Cc1ccc(CNC(=O)CNC(=S)N(Cc2ccccc2)Cc2ccccc2F)cc1	·	·	·	11.5	–
CC(Sc1nc(NC(C)(C)C)nc(N(C)C)n1)C(=O)Nc1ccccc1 (stereo not drawn)	·	·	·	–	·
CCOC(=O)c1c(NC(=O)CSc2nnc(-c3ccco3)o2)sc(C)c1C	–	–	–	12	–
Cc1ccc(SCCNC(=O)c2ccc(C)c(S(=O)(=O)Nc3ccccc3C)c2)cc1	–	–	–	16.7	–
Cc1cccc2c(SCC(=O)NCC3CCCO3)nc(-c3ccc(F)cc3)nc12 (stereo not drawn)	–	–	–	–	·	sdo1 rescue conf=0.11
COc1ccc(Cc2nc(-c3ccc(-n4cccc4)cc3)no2)cc1	–	–	–	–	·
CCCCOC(=O)c1ccc(NC(=S)NC(=O)c2c(Cl)cnn2C)cc1	–	–	–	15.6	–
Cc1ccc(NC(=O)CSc2nc3ccccc3c(=O)n2CCCN2CCCCC2)cc1Cl	·	·	·	–	·
c1ccc(-c2nnc(SCc3nnc(-c4cccs4)o3)o2)cc1	–	–	–	–	·
CSc1nc(Cl)c(Cc2ccc(OC(C)C)cc2)c(N2CCOCC2)n1	–	–	–	12.2	–
Cc1nc2c(N=Nc3ccccc3F)c(N)nn2c(N)c1C#N	·	·	·	–	·
COc1cccc(C(=O)NN2c3ccccc3CCc3ccccc32)c1	–	–	–	13	–
CCOc1cc(/C=N/N=C2/NC(=O)C(CC(=O)O)S2)ccc1OS(=O)(=O)c1ccc(C)cc1 (stereo not drawn)	·	·	·	12	–
CCOC(=O)c1nsnc1NCCSC(=N)N	–	6.2	–	–	·	sdo1 rescue conf=0.094
CCOC(=O)C(C)Sc1nc(-c2cccs2)ccc1C#N (stereo not drawn)	–	–	–	12.9	–
CCCN(CC(=O)Nc1ccc(F)c(F)c1F)CC(=O)Nc1c(Cl)cccc1Cl	–	–	–	–	·
CCOC(=O)c1sc2nc3c(SCC(=O)O)cc(C(=O)c4cc(F)ccc4O)cn3c(=O)c2c1C	–	3.1	–	–	·	sdo1 rescue conf=–
CCC(=O)OCC(=O)Nc1cc(C)c(C)cc1[N+](=O)[O-]	–	–	–	–	·
O=C(c1ccc(CSc2ccc(Cl)cc2)cc1)N1CCCC1	·	·	·	–	·
COCCNC(=O)C(=O)NCC1OCCN1C(=O)c1ccc(Cl)cc1 (stereo not drawn)	–	11	–	–	·	sdo1 rescue conf=–
COc1ccc(O[C@H]2C=C[C@@H](c3ccccc3)O[C@@H]2COC(=O)CC/C(C)=N/OC[C@@H](O)[C@H]2O[C@@H]3OC(C)(C)O[C@@H]3[C@H]2O)cc1	–	–	–	–	·
CCCN1C(=O)/C(=C/c2ccc(C)s2)SC1=Nc1ccc(OC)cc1	–	–	–	20.7	–
Cc1ccccc1N/C(SCc1ccc(Cl)cc1)=C(/C#N)C(=O)NCc1ccco1	–	–	–	14.7	–
COC(=O)c1ccc(Cl)cc1NC(=O)/C=C/c1ccc(C)o1	–	–	–	13	–
CCOC(=O)/C(=C/c1ccc(N2CCC(c3ccccc3)=N2)cc1)C(C)=O	–	–	–	20	–
SMILES	Yeast lifespan up	sdo1 growth	Yeast growth inh	RAM network inh	RAM efflux-def	others
COc1ccc(/C=C2\CCCC(C(=O)C(F)(F)F)=C2O)cc1OC	·	·	·	–	·
COc1ccc(/C(N)=N/O)c(OC)c1	·	·	·	–	·
O=C(CNC(=S)N(Cc1ccccc1)Cc1ccccc1F)NCc1ccc(Cl)cc1	·	·	·	16.4	–
Cc1nnc(NC(=O)CSc2ncnc3c2cnn3-c2ccccc2C)s1	–	–	–	–	·	sdo1 rescue conf=–
Cc1ccc(-n2c(O)c(/C=N/n3cnnc3)c3ccccc3c2=O)cc1	–	–	–	–	·
Cc1ccc(/C=C/C(=O)Nc2ccc(Oc3ccccc3)cc2)o1	–	–	–	13	–
O=S(=O)(c1ccccc1Cl)N1CCC(O)(c2cccnc2)CC1	·	·	·	–	·
COCCCN1C(=O)C(O)=C(C(=O)c2ccco2)C1c1ccccc1 (stereo not drawn)	–	–	–	–	·	sdo1 rescue conf=0.097
COC(=O)c1cc(C#N)c(N(C)Cc2ccccc2)nc1C	–	–	–	–	·
COc1ccccc1NC(=O)C1CCCN(S(=O)(=O)c2cnc[nH]2)C1 (stereo not drawn)	–	–	–	–	·	sdo1 rescue conf=–
COc1ccc(C)cc1N1C(=N)/C(=C2/Nc3ccccc3S2)C(c2ccccc2)C1=O (stereo not drawn)	–	–	–	13.5	–
Cc1ccccc1-n1ncc2c(SCC(=O)N3c4ccccc4CC3C)ncnc21 (stereo not drawn)	–	–	–	–	·
COC(=O)c1c(CSc2ccc(C)c(C)c2)noc1C(=O)NCc1ccc(OC)cc1	–	–	–	12	–
CCn1c(N)c(C(=O)NCc2ccc3c(c2)OCO3)sc1=S	–	–	–	–	·	sdo1 rescue conf=–
Cc1ccc(C)c(C(=O)COC(=O)c2cc([N+](=O)[O-])ccc2NCCO)c1	–	–	–	13.3	–
CCOc1ccc(-c2nn(-c3ccccc3)cc2/C=C2\SC(=S)N(Cc3ccco3)C2=O)cc1	–	–	–	11.9	–
CCOc1ccc(Br)cc1S(=O)(=O)Nc1cccc(S(=O)(=O)N(C)c2ccccc2)c1	–	–	–	–	·
CC1=NCCN1S(=O)(=O)c1cc([N+](=O)[O-])ccc1Cl	·	·	·	–	·
N#C/C(=C/c1cn(CC(=O)O)c2ccccc12)C(=O)NCc1ccccc1	·	·	·	–	·
CCCCOc1nc2ccccc2nc1C(C#N)C(=O)NC1CCCCC1 (stereo not drawn)	–	–	–	12	–
Cc1cccc(-n2c(CCn3nc(C)c([N+](=O)[O-])c3C)n[nH]c2=S)c1	–	–	–	–	·
COc1ccc(C2NC(=O)NC(C)=C2C(=O)Nc2cc(C)ccc2C)cc1OC (stereo not drawn)	–	–	–	11.8	–
Cc1ccc2nc(-c3ccc(NC(=O)CSc4nccc(=O)[nH]4)cc3)sc2c1	·	·	·	12	–
O=S1(=O)CC(O)C(NCCO)C1 (stereo not drawn)	·	·	·	–	·
N#C/C(=C\Nc1ccccc1SC(F)(F)F)c1nc(-c2ccccc2)cs1	–	–	–	12	–
SMILES	Yeast lifespan up	sdo1 growth	Yeast growth inh	RAM network inh	RAM efflux-def	others
CCN(Cc1ccccc1)c1ccc(/C=N/NS(=O)(=O)c2cccc([N+](=O)[O-])c2)cc1	–	–	–	14.4	–
O=C(CCSCc1ccc(Cl)cc1)NCc1ccco1	·	·	·	–	·
CNS(=O)(=O)c1cccc(C(=O)OCc2csc(-c3ccccc3)n2)c1	–	–	–	16	–
Cc1ccccc1S(=O)(=O)c1c(C)cc(C)n(CC(C)C)c1=O	–	5.52	–	–	·	sdo1 rescue conf=0.105
COC(=O)C1CCN(C(=O)CCCOc2ccccc2)CC1	–	–	–	–	·	sdo1 rescue conf=–
CCCCN1C(=O)/C(=C/C=C2\SCCN2C)SC1=S	·	·	·	12.7	–
